*1 amine or outer side, *2 acyl side, *3 side chain or, on linkers, in order; H or OH if unused. Where a SMILES comes first, the peptide text is derived from it. Bridges are numbered along the chain shown (N, C = ends). [ ]: non-standard residue; d: D form. X1 = CSCC[C@@H](C(=O)[*:2])N(C[C@@H](CS[*:3])NC(C)=O)[*:1]

Usually inhibition stands for how much of the control response was suppressed. High values mean strong suppression, low ones little suppression.

Low-density lipoprotein receptor (Homo sapiens), sequence (P01130 whole entry, the tested form may be a part): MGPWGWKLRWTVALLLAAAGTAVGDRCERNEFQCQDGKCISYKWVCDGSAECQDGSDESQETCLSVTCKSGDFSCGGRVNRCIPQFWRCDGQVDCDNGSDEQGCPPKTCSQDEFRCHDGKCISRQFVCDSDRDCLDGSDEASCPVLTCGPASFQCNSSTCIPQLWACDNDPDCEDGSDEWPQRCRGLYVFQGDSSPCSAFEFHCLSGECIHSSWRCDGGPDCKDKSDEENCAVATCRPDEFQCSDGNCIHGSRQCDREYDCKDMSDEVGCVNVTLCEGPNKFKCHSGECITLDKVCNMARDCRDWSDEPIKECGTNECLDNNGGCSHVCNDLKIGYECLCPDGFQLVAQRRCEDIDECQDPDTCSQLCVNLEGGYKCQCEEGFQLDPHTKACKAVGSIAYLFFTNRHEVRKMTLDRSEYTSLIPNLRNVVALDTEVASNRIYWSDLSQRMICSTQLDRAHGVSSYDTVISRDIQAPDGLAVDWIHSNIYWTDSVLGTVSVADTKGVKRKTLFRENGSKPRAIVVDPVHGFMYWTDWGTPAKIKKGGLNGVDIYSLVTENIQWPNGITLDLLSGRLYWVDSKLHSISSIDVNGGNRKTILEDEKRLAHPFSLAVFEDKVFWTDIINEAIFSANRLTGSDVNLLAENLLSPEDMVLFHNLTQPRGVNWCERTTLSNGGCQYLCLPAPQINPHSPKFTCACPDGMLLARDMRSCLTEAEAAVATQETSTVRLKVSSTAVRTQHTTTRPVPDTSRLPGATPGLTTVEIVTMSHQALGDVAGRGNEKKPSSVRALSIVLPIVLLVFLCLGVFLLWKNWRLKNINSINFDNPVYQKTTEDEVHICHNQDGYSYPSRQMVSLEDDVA

The target of the first assay is Low-density lipoprotein receptor (Homo sapiens) (UniProt P01130). The assay is described as follows: Displacement of S-tagged Ac-[cMPRLRGC]c-NH2 from human DsRed2-fused LDLR expressed in CHO cells at 10 uM after 1 hr by FRET assay. The format is cell-based. A digest of the protocol:
(§1)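 CHO cells stably expressing hLDLR-DsRed2 (Ham-F12, 5% FBS, Geneticin) at 800 000 cells/well were incubated in triplicate with S-tagged reference peptide (10 μM) plus test peptide (10 μM) in Ham-F12/1% BSA, 1 h, 37 °C. Scrambled and untagged peptide controls were included; values are means of at least three points.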
As to `CSCC[C@@H]1NC(=O)[C@H](NC(C)=O)CSSC[C@@H](C(N)=O)NC(=O)CNC(=O)[C@H](CCCNC(=N)N)NC(=O)[C@H](CC(C)C)NC(=O)[C@H](CCCNC(=N)N)NC(=O)CN(C)C1=O`, the inhibition amounted to 22%. In the case of `COCC[C@@H]1NC(=O)[C@H](NC(C)=O)CSSC[C@@H](C(N)=O)NC(=O)CNC(=O)[C@H](CCCNC(=N)N)NC(=O)[C@H](CC(C)C)NC(=O)[C@H](CCCNC(=N)N)NC(=O)[C@@H]2CCCN2C1=O`, the inhibition was found to be 0%. `CSCC[C@@H]1NC(=O)[C@H](NC(C)=O)CSSC[C@@H](C(N)=O)NC(=O)CNC(=O)[C@H](CCCNC(=N)N)NC(=O)[C@H](CC(C)C)NC(=O)[C@H](CCCN)NC(=O)[C@@H]2CCCN2C1=O` showed an inhibition of 28%.

Regarding `CSCCC1NC(=O)[C@H](NC(C)=O)CNC(=O)C[C@@H](C(N)=O)NC(=O)CNC(=O)[C@H](CCCNC(=N)N)NC(=O)[C@H](CC(C)C)NC(=O)[C@H](CCCNC(=N)N)NC(=O)[C@@H]2CCCN2C1=O` (single isomer, unassigned), the inhibition amounted to 12%. Compound `CSCC[C@@H]1NC(=O)[C@H](NC(C)=O)CSSC[C@@H](C(N)=O)NC(=O)[C@@H](C)NC(=O)[C@H](CCCNC(=N)N)NC(=O)[C@H](CC(C)C)NC(=O)[C@H](CCCNC(=N)N)NC(=O)[C@@H]2CCCN2C1=O` returned an inhibition of 54%. Regarding `CSCC[C@H](NC(=O)[C@H]1CSSC[C@H](N)C(=O)NCC(=O)N[C@@H](CCCNC(=N)N)C(=O)N[C@@H](CC(C)C)C(=O)N[C@@H](CCCNC(=N)N)C(=O)N2CCC[C@H]2C(=O)N1)C(=O)NC(C)=O`, the inhibition was 28%.

Compound `CSCC[C@@H]1NC(=O)[C@H](NC(C)=O)Cc2cn(nn2)CC[C@@H](C(N)=O)NC(=O)CNC(=O)[C@H](CCCNC(=N)N)NC(=O)[C@H](CC(C)C)NC(=O)[C@H](CCCNC(=N)N)NC(=O)[C@@H]2CCCN2C1=O` yielded an inhibition of 13%.

Take `CSCC[C@@H]1NC(=O)[C@H](NC(C)=O)CSSC[C@@H](C(N)=O)NC(=O)CNC(=O)[C@H](CCCNC(=N)N)NC(=O)[C@H](CC(C)C)NC(=O)[C@H](CCCNC(=N)N)NC(=O)[C@@H]2c3ccccc3CCN2C1=O`: the inhibition was 21%. Turning to `CSCC[C@@H]1NC(=O)[C@H](NC(C)=O)CSSC[C@@H](C(N)=O)NC(=O)CNC(=O)[C@H](CCCNC(=N)N)NC[C@H](CC(C)C)NC(=O)[C@H](CCCNC(=N)N)NC(=O)[C@@H]2CCCN2C1=O`, the inhibition was 40%.

For the compound `CSCC[C@@H]1NC(=O)[C@H](NC(C)=O)CNC(=N)NC[C@@H](C(N)=O)NC(=O)CNC(=O)[C@H](CCCNC(=N)N)NC(=O)[C@H](CC(C)C)NC(=O)[C@H](CCCNC(=N)N)NC(=O)[C@@H]2CCCN2C1=O`, the inhibition came to 0%. Turning to `CSCC[C@@H]1NC(=O)[C@H](NC(C)=O)CSSC[C@@H](C(N)=O)NC(=O)CNC(=O)[C@H](CCCN)NC(=O)[C@H](CC(C)C)NC(=O)[C@H](CCCNC(=N)N)NC(=O)[C@@H]2CCCN2C1=O`, the inhibition was found to be 0%. Turning to `CSCC[C@@H]1NC(=O)C(NC(C)=O)CSCC(C(N)=O)NC(=O)CNC(=O)[C@H](CCCNC(=N)N)NC(=O)[C@H](CC(C)C)NC(=O)[C@H](CCCNC(=N)N)NC(=O)[C@@H]2CCCN2C1=O` (mixture of isomers), the inhibition was 41%. `CSCC[C@@H]1NC(=O)[C@H](NC(C)=O)C/C=C\C[C@@H](C(N)=O)NC(=O)CNC(=O)[C@H](CCCNC(=N)N)NC(=O)[C@H](CC(C)C)NC(=O)[C@H](CCCNC(=N)N)NC(=O)[C@@H]2CCCN2C1=O` showed an inhibition of 22%.

On to `CSCC[C@@H]1NC(=O)[C@H](NC(C)=O)CSSC[C@@H](C(N)=O)NC(=O)CNC(=O)[C@H](CCCNC(=N)N)NC(=O)[C@H](CC(C)C)NC[C@H](CCCNC(=N)N)NC(=O)[C@@H]2CCCN2C1=O`, for which the inhibition amounted to 58%.

On to `CSCC[C@@H]1NC(=O)[C@H](NC(C)=O)CSSC[C@@H](C(N)=O)NC(=O)CNC(=O)[C@H](CCCNC(=N)N)NC(=O)[C@H](CC(C)C)NC(=O)[C@H](CCCNC(=N)N)NC(=O)c2ccccc2NC1=O`, for which the inhibition came out at 0%.

The compound `CSCC[C@@H]1NC[C@H](NC(C)=O)CSSC[C@@H](C(N)=O)NC(=O)CNC(=O)[C@H](CCCNC(=N)N)NC(=O)[C@H](CC(C)C)NC(=O)[C@H](CCCNC(=N)N)NC(=O)[C@@H]2CCCN2C1=O` (H-[X1]PRLRGC-NH2; disulfide 1-7) showed an inhibition of 37%. `CSCC[C@H]1CN2CCC[C@H]2C(=O)N[C@@H](CCCNC(=N)N)C(=O)N[C@@H](CC(C)C)C(=O)N[C@@H](CCCNC(=N)N)C(=O)NCC(=O)N[C@H](C(N)=O)CSSC[C@@H](NC(C)=O)C(=O)N1`: the inhibition stood at 33%. Compound `CSCC[C@H](NC(=O)[C@@H]1CCCN1C(=O)[C@@H](CCCNC(=N)N)[C@H]1CSSC[C@H](N)C(=O)NCC(=O)N[C@@H](CCCNC(=N)N)C(=O)N[C@@H](CC(C)C)C(=O)N1)C(=O)NC(C)=O` had an inhibition of 34%. Compound `CSCC[C@H](NC(=O)[C@@H]1CCCN1C(=O)[C@H]1CSSC[C@H](N)C(=O)NCC(=O)N[C@@H](CCCNC(=N)N)C(=O)N[C@@H](CC(C)C)C(=O)N[C@@H](CCCNC(=N)N)C(=O)N1)C(=O)NC(C)=O` registered an inhibition of 34%.

As for `CSCC[C@@H]1NC(=O)[C@H](NC(C)=O)CSSC[C@@H](C(N)=O)NC(=O)CNC(=O)[C@H](CCCN)NC(=O)[C@H](CC(C)C)NC(=O)[C@H](CCCN)NC(=O)[C@@H]2CCCN2C1=O`, the inhibition worked out at 31%.

`CC(=O)N[C@@H]1CSSC[C@@H](C(N)=O)NC(=O)CNC(=O)[C@H](CCCNC(=N)N)NC(=O)[C@H](CC(C)C)NC(=O)[C@H](CCCNC(=N)N)NC(=O)[C@@H]2CCCN2C(=O)[C@H](Cc2cccs2)NC1=O`: the inhibition was 0%. With `CSCC[C@@H]1NC(=O)[C@H](NC(C)=O)CSSC[C@@H](C(N)=O)NC(=O)CNC(=O)[C@H](CCCNC(=N)N)NC(=O)[C@H](CC(C)C)NC(=O)[C@H](CCCNC(=N)N)NC[C@@H]2CCCN2C1=O`, the inhibition was determined as 0%.

`CC(=O)N[C@@H]1CSSC[C@@H](C(N)=O)NC(=O)CNC(=O)[C@H](CCCNC(=N)N)NC(=O)[C@H](CC(C)C)NC(=O)[C@H](CCCNC(=N)N)NC(=O)[C@@H]2CCCN2C(=O)[C@@H]2CSCN2C1=O` showed an inhibition of 0%.

The target is the same in a further assay. The assay can be described thus: Displacement of S-tagged Ac-DSGL[CMPRLRGC]cDPR-NH2 from human DsRed2-fused LDLR expressed in CHO cells at 10 uM after 1 hr by FRET assay. The format is cell-based. A digest of the protocol: as §1
Compound Ac-DSGLSMPRLRGSDPR-NH2 had an inhibition of 0%. For the compound `CSCC[C@@H]1NC(=O)[C@@H](NC(C)=O)CSC[C@@H](C(N)=O)NC(=O)[C@H](CCCNC(=N)N)NC(=O)[C@@H]2CCCN2C1=O`, the inhibition turned out to be 0%. `CSCC[C@@H]1NC(=O)[C@@H](NC(=O)[C@H](CC(C)C)NC(=O)CNC(=O)[C@H](CO)NC(=O)[C@H](CC(=O)O)NC(C)=O)CSSC[C@@H](C(=O)N[C@@H](CC(=O)O)C(=O)N[C@@H](C)C(=O)N[C@@H](CCCNC(=N)N)C(N)=O)NC(=O)CNC(=O)[C@H](CCCNC(=N)N)NC(=O)[C@H](CC(C)C)NC(=O)[C@H](CCCNC(=N)N)NC(=O)[C@@H]2CCCN2C1=O` (Ac-DSGLCMPRLRGCDAR-NH2; disulfide 5-12): the inhibition is 52%. The compound `CSCC[C@H](NC(=O)[C@H](CS)NC(=O)[C@H](CC(C)C)NC(=O)CNC(=O)[C@H](CO)NC(=O)[C@H](CC(=O)O)NC(C)=O)C(=O)N1CCC[C@H]1C(=O)N[C@@H](CCCNC(=N)N)C(=O)N[C@@H](CC(C)C)C(=O)N[C@@H](CCCNC(=N)N)C(=O)NCC(=O)N[C@@H](CS)C(=O)N[C@@H](CC(=O)O)C(=O)N1CCC[C@H]1C(=O)N[C@@H](CCCNC(=N)N)C(N)=O` returned an inhibition of 50%. As for `CSCC[C@@H]1NC(=O)[C@@H](NC(=O)[C@H](CC(C)C)NC(=O)CNC(=O)[C@H](CO)NC(=O)[C@H](CC(=O)O)NC(C)=O)CSSC[C@@H](C(=O)N[C@@H](C)C(=O)N2CCC[C@H]2C(=O)N[C@@H](CCCNC(=N)N)C(N)=O)NC(=O)CNC(=O)[C@H](CCCNC(=N)N)NC(=O)[C@H](CC(C)C)NC(=O)[C@H](CCCNC(=N)N)NC(=O)[C@@H]2CCCN2C1=O` (Ac-DSGLCMPRLRGCAPR-NH2; disulfide 5-12), the inhibition stood at 70%. In turn, `CSCC[C@@H]1NC(=O)[C@@H](NC(=O)[C@H](CC(C)C)NC(=O)CNC(=O)[C@H](CO)NC(=O)[C@H](CC(=O)O)NC(C)=O)CSSC[C@@H](C(=O)N[C@@H](CC(=O)O)C(=O)N2CCC[C@H]2C(=O)N[C@@H](CCCNC(=N)N)C(N)=O)NC(=O)CNC(=O)[C@H](CCCNC(=N)N)NC(=O)[C@H](C)NC(=O)[C@H](CCCNC(=N)N)NC(=O)[C@@H]2CCCN2C1=O` (Ac-DSGLCMPRARGCDPR-NH2; disulfide 5-12) had an inhibition of 35%. `CSCC[C@@H]1NC(=O)[C@@H](NC(=O)[C@H](CC(C)C)NC(=O)CNC(=O)[C@H](CO)NC(=O)[C@H](CC(=O)O)NC(C)=O)CSSC[C@@H](C(=O)N[C@@H](CC(=O)O)C(=O)N2CCC[C@H]2C(=O)N[C@@H](C)C(N)=O)NC(=O)CNC(=O)[C@H](CCCNC(=N)N)NC(=O)[C@H](CC(C)C)NC(=O)[C@H](CCCNC(=N)N)NC(=O)[C@@H]2CCCN2C1=O` (Ac-DSGLCMPRLRGCDPA-NH2; disulfide 5-12) registered an inhibition of 55%.

Regarding `CSCC[C@@H]1NC(=O)[C@@H](NC(=O)[C@H](CC(C)C)NC(=O)CNC(=O)[C@H](CO)NC(=O)[C@H](CC(=O)O)NC(C)=O)CSSC[C@@H](C(=O)N[C@@H](CC(=O)O)C(=O)N2CCC[C@H]2C(=O)N[C@@H](CCCNC(=N)N)C(N)=O)NC(=O)CNC(=O)[C@H](C)NC(=O)[C@H](CC(C)C)NC(=O)[C@H](CCCNC(=N)N)NC(=O)[C@@H]2CCCN2C1=O` (Ac-DSGLCMPRLAGCDPR-NH2; disulfide 5-12), the inhibition was 2%. In the case of Ac-DSGLCMPRLRGADPR-NH2, the inhibition stood at 0%. With Ac-DSGLAMPRLRGCDPR-NH2, the inhibition stood at 0%.

Compound `CSCC[C@@H]1NC(=O)[C@@H](NC(=O)[C@H](C)NC(=O)CNC(=O)[C@H](CO)NC(=O)[C@H](CC(=O)O)NC(C)=O)CSSC[C@@H](C(=O)N[C@@H](CC(=O)O)C(=O)N2CCC[C@H]2C(=O)N[C@@H](CCCNC(=N)N)C(N)=O)NC(=O)CNC(=O)[C@H](CCCNC(=N)N)NC(=O)[C@H](CC(C)C)NC(=O)[C@H](CCCNC(=N)N)NC(=O)[C@@H]2CCCN2C1=O` (Ac-DSGACMPRLRGCDPR-NH2; disulfide 5-12) registered an inhibition of 64%.

The values above are taken from ChEMBL document CHEMBL2086366, “Chemical optimization of new ligands of the low-density lipoprotein receptor as potential vectors for central nervous system targeting” (J Med Chem, 2012).
